Bioassay records from PubChem.
Rpn11 inh = blocks the human proteasome subunit Rpn11; human 26S proteasome, Ub4-pepOG fluorescence polarization; 20S core pre-blocked with epoxomicin; AID 588493; O00487; inhibition, % at 20 µM; 360,000 compounds, 0.59% hits;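 active means inhibition at 20 µM, scaled to each plate's controls, above about 33%, limit read from the data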
Target sequence (O00487 whole entry, looked up): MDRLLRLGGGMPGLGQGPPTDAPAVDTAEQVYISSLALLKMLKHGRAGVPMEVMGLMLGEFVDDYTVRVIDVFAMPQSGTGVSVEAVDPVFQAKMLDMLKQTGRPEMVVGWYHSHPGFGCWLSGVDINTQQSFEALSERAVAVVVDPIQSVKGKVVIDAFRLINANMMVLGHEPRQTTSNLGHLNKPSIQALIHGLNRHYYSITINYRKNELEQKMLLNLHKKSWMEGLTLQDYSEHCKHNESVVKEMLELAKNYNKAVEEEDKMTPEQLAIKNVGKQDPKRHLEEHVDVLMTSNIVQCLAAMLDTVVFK
CSN deneddyl inh = blocks human CSN-mediated cullin deneddylation. 360,000 compounds, 0.38% hits. Q92905. AID 651999. Purified CSN, SCF-Nedd8-OG deneddylation, fluorescence polarization. inhibition, % at 12.5 µM;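 active means pattern-corrected inhibition above about 35%, with an unprinted fluorescence ratio check between 0.5 and 1.5, limit read from the data, passing the limit was not always enough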;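 further: 0% = enzyme with substrate and 100% = substrate without enzyme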
Target sequence (Q92905 whole entry, looked up, one chain of several): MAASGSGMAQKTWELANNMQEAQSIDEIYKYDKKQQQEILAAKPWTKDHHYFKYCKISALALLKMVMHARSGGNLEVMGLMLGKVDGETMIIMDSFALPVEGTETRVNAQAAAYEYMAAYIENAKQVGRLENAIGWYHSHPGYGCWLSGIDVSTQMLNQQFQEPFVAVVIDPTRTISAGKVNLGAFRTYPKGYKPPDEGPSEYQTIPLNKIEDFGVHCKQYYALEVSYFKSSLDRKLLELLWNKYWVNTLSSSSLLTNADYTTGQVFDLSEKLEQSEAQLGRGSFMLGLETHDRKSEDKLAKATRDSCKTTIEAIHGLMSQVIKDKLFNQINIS
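Assay system: HEK293T-derived human Csn5 enzyme; quantity: 0.24 nM enzyme; medium: Tris/NaCl/DTT buffer, pH 7.5; also added: substrate SCFSkp2-Nedd8OG, 10 nM; doses: 12.5 µM compound; schedule: 90 min reaction at room temperature; signal: FP; read-out: % inhibition of substrate cleavage by Csn5; benchmarks: substrate-only high control, full reaction low control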
HNF4A DNA FP = change in binding of human HNF4 alpha to DNA | HNF4a-FITC DNA binding, fluorescence polarization, 1 h | activity change, % at 10 µM | 360,000 compounds, 0.3% hits | AID 1224865; in the data active means activity change above about 30%, passing the limit was not always enough
NadD inh = blocks S. aureus nicotinate mononucleotide adenylyltransferase. purified NadD enzyme, colorimetric absorbance read-out. inhibition, % at 20 µM. 360,000 compounds, 0.78% hits. AID 602399; in the data active means inhibition above about 26%
PP1 counter = PP1-alpha (human) inhibition in PP5 counter-screen | P62136 | purified PP1alpha, OMFP fluorescence | inhibition, % at 6.7 µM | 320,000 compounds, 0.9% hits;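 active means inhibition above the mean inhibition of all tested compounds plus 3 SD, computed separately for each screening campaign, cut at about 15% in these data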
TPT1 inh = blocks Candida albicans tRNA 2'-phosphotransferase; inhibition, % at 5 µM; 300,000 compounds, 0.81% hits; recombinant caTPT1, FP RNA substrate dephosphorylation;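 active means inhibition above the mean of all tested compounds plus 3 SD, set per screening campaign, cut at about 24% in these data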;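 further: plate controls were DMSO alone for no effect and ferristatin control at 100 nM for full effect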
PP1 inh confirm = confirmation of human PP1 phosphatase inhibitors. shares compounds with PP1 counter. purified PP1alpha, OMFP substrate fluorescence. inhibition, % at 6.7 µM. 1,900 compounds, 52% hits;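 active means mean PP1 inhibition above a set limit taken from the earlier primary screen, cut at about 15% in these data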
PP5 inh counter = inhibits human PP5 phosphatase in PP1 counter-screen. inhibition, % at 6.7 µM. shares compounds with PP1 counter. purified PP5c, OMFP fluorescence. 1,900 compounds, 4% hits;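 active means mean PP5 inhibition over triplicate wells above about 9.5% taken from the earlier PP1 screen, limit read from the data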
The depositor's hits bear a star; nt = no result given. Hits are enriched below; roughly 2.7% of the tested compounds scored in any of these assays.

SMILES	Rpn11 inh	CSN deneddyl inh	HNF4A DNA FP	NadD inh	PP1 counter	TPT1 inh	PP1 inh confirm	PP5 inh counter
COc1ccc(C(=O)N/N=C/c2ccc3cccc(O)c3n2)cc1	-0.7	4.5	1.9	10.2	20.3*	-1.1	5.2	2.0
CCOc1cc(C2C(C(=O)c3ccc(C)o3)=C(O)C(=O)N2CCc2ccccc2)ccc1O (centres undefined)	9.6	-3.3	2.5	19.9	32.7*	0.2	37.7*	4.2
O=C(NN1C(=O)/C(=C/c2cccc(O)c2)SC1=S)c1ccccc1O	-3.1	-4.9	2.7	-0.8	0.6	1.4	nt	nt
N#CC(C#N)=Cc1c[nH]c(=O)c(C#N)c1Nc1ccccc1	-19.6	-1.6	-16.3	-2.0	2.3	-1.9	nt	nt
C#CCOCCOCCOCCNc1nc(N2CCN(C(=O)CCCCCCCCCCNC(=O)[C@H](CO)n3cc(CCCSC)nn3)CC2)nc(N2CCN(C(=O)CCCCCCCCCCNC(=O)[C@H](CCCN=C(N)N)n3cc(C[C@@H](C)CC)nn3)CC2)n1	108.1*	130.6*	278.6	62.3*	46.4*	-2.6	29.6*	1.0
CC1(C)CC(=O)C2=C(C1)NC(Nc1nc3ccccc3o1)=NC2c1ccccn1 (centres undefined)	1.3	-3.1	-0.6	-2.0	-1.1	1.6	nt	nt
CC(/C=C1\SC(=S)N(CCCC(=O)Nc2ccc(C(=O)O)cc2)C1=O)=C\c1ccccc1	19.6	11.1	0.9	25.5	19.0*	12.6	10.6	-4.0
CC(=O)c1ccc(N2CCN(C(=O)c3ccc(Cn4c(=S)[nH]c5ccc(N6CCOCC6)cc5c4=O)cc3)CC2)cc1	4.0	1.6	4.1	11.0	45.4*	1.3	29.5*	1.9
O=c1cc(CN2CCCc3ccccc32)nc2sccn12	-101.7	-13.2	-51.1	2.4	0.8	-123.6	nt	nt
Cc1c(CCC(=O)O)c(=O)oc2c(C)c(OCc3cc4c(cc3Cl)OCO4)ccc12	5.0	17.6	-31.4	14.3	20.4*	-0.4	5.7	-2.5
CCCC(=O)NC(c1ccccc1)c1ccc2cccnc2c1O (centres undefined)	11.6	4.0	1.0	4.5	3.0	-1.3	nt	nt
CCCCCCCCCCOC(=O)Cn1c(COc2ccccc2C)[n+](C)c2ccccc21	13.5	9.2	10.1	19.2	44.5*	2.7	15.9*	3.6
COC(=O)c1ccccc1NC(=O)CSc1nc(N)cc(=O)[nH]1	-7.1	0.6	-12.8	4.0	26.2*	3.4	-6.9	-7.2
COc1ccccc1NS(=O)(=O)c1ccc(N/N=C/c2ccccc2OCC(=O)O)c([N+](=O)[O-])c1	-1.3	-5.6	-0.4	18.9	1.3	-75.7	nt	nt
COC(=O)c1cc2c([nH]c1=O)CCCC2=O	-10.2	-3.0	-3.5	-1.8	nt	nt	nt	nt
CSCCC(NS(=O)(=O)c1ccc(C)cc1)C(=O)Nc1ccc(C)cn1 (centres undefined)	-1.8	2.4	-0.6	-2.5	-1.2	4.1	nt	nt
Cc1nn(C)cc1CNC(=O)C1C2CCC(O2)C1C(=O)O (centres undefined)	nt	nt	nt	nt	61.9*	-2.7	37.4*	40.9*
O=C(CCN1C(=O)/C(=C/C=C/c2ccccc2)SC1=S)Nc1cccnc1	37.4	18.0	16.3	17.8	19.9*	11.3	13.5	-2.1
O=C(N/N=C/c1cc([N+](=O)[O-])cc([N+](=O)[O-])c1O)/C(=C\c1cccs1)NC(=O)c1ccccc1	-2.3	-3.7	0.2	38.9*	20.7*	0.7	30.4*	-2.5
C=Cc1c(C)c2cc3[nH]c(cc4nc(cc5nc(cc1[nH]2)C(C)=C5CCC(=O)O)C(CCC(=O)O)=C4C)c(C)c3C=C	-16.7	7.8	-37.1	5.6	61.4*	-3.7	41.5*	4.0
CCOC(=O)c1sc(N2C(=O)C(O)=C(C(=O)c3ccco3)C2c2ccco2)nc1C (centres undefined)	4.8	2.0	-2.2	12.6	18.2*	2.1	13.2	-0.9
Cc1ccc(-n2c(C)cc(C(=O)COC(=O)c3ccc[nH]c3=O)c2C)cc1C	8.1	-10.0	4.7	-4.1	20.8*	-1.2	16.2*	-4.7
CCN(CC)C(=O)C1=C(C)N(Cc2ccc(OC)cc2)C(=O)C(CC(=O)NCCCN(C)C)C1 (centres undefined)	4.0	2.0	-0.4	6.3	nt	nt	nt	nt
Cc1cnc(CNC(=O)c2ccc3nc([C@@H]4O[C@H](CO)[C@H](O)[C@H](O)[C@H]4O)[nH]c3c2)cn1	-3.8	1.1	-3.7	1.2	nt	nt	nt	nt
O=C(O)C1C2CCC(O2)C1C(=O)Nc1cccc(Cl)c1 (centres undefined)	0.4	0.5	1.2	-2.5	70.5*	-1.9	16.6*	25.3*
O=C(CCc1nnc2ccc(N3CCC4(CC3)OCCO4)nn12)NCc1ccccc1Cl	0.4	0.0	0.6	-1.1	-3.5	0.4	nt	nt
O=C(c1ccc2c(=O)n(Cc3ccccc3)c(=S)[nH]c2c1)N1CCOCC1	-6.1	-5.7	-1.7	-1.2	0.6	-2.3	nt	nt
CCn1c(SCC(=O)NC2CC2)nnc1-c1cccc(OC)c1	-3.8	-1.8	2.6	-4.4	-4.6	3.1	nt	nt
